Screening results: PubChem, several laboratories
In the library only some 1.9% were active in any assay of this set; here they are far more common.
Hck-Nef inh: human Hck-Nef kinase inhibition | Recombinant Hck-YEEI plus Nef, Z-Lyte FRET kinase assay | inhibition, % at 20 µM | P08631 | actives 0.68% (n = 220,000);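 active = Hck-Nef kinase inhibition above about 50%, limit read from the data; inactive = inhibition below that limit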
Target sequence (P08631 whole entry, looked up): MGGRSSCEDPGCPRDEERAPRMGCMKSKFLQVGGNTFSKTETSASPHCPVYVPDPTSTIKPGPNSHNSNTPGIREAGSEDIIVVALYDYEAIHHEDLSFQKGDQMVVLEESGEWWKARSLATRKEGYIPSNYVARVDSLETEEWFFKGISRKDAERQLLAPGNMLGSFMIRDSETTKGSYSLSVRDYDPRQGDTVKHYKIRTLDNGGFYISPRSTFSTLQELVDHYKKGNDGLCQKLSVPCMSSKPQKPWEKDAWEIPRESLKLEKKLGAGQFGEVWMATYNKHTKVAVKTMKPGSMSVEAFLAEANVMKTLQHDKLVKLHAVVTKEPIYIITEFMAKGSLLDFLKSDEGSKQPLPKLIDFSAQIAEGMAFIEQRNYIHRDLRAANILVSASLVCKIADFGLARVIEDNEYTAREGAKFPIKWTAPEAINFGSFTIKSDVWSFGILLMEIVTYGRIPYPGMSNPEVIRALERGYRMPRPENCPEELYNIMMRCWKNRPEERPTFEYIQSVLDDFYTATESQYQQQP
Runt-SMMHC FRET: Runt domain-CBFb-SMMHC interaction inhibition; Q01196+Q13951; Cerulean-Runt/Venus-CBFb-SMMHC FRET ratio 530/480, 1 h; inhibition, % at 20 µM; actives 0.74% (n = 220,000); AID 1434;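 active = mean inhibition across duplicate retests at 20 µM reaching about 50%, limit read from the data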;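 also: inhibitors lower the FRET ratio by blocking Runt binding to CBFb-SMMHC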
Runt-CBFb FRET: Runt domain-CBFb interaction inhibition; Cerulean-Runt/Venus-CBFb FRET ratio 530/480, 1 h; inhibition, % at 20 µM; actives 0.46% (n = 220,000);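 active = inhibition over about 50% at 20 µM in the single-dose screen, limit read from the data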
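Measured by: fluorescence energy transfer, 422 nm excitation, 530/480 nm emission; test system: Cerulean-tagged RUNX1 Runt domain (FRET donor) fusion protein; buffer or medium: Tris pH 7.5 buffer with BSA; compound: one dose, 20 µM compound, 1% DMSO; times: two 1 h room-temperature incubations shielded from light; benchmarks: unlabeled CBFb 5 µM, positive control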
RanGTP-Imp inh: inhibitors of RanGTP-importin-beta interaction, primary screen, biochemical, FRET, CFP-Ran, YFP-importin-beta, homogeneous; AID 2216; actives 1.1% (n = 300,000); inhibition, % (no concentration beside the values); cell-free CFP-Ran/YFP-importin-beta FRET ratio;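 active = more than half of the replicate wells show a fall in the fluorescence ratio signal beyond about 16%, limit read from the data, passing the limit was not always enough; inconclusive = exactly half of the replicate wells pass the set limit; inactive = fewer than half of replicates pass the limit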
Hck-Nef confirm: confirmation of Hck-Nef kinase inhibitors; AID 463188; shares compounds with Hck-Nef inh; actives 28% (n = 1,300); Recombinant Hck-YEEI:Nef, Z-Lyte FRET kinase assay; calls only at 10 µM;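 active = average inhibition of at least 50%, with Z-scores no higher than 3 in both the phospho-tyrosine peptide and fluorescence counterscreens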
Numbers stand for hits; . = inactive; ? = inconclusive; / = no result shown; + = active, no number.

SMILES | Hck-Nef inh | Runt-SMMHC FRET | Runt-CBFb FRET | RanGTP-Imp inh | Hck-Nef confirm
COc1ccc(CN(C(=O)CSc2nnc(-c3ccc(F)cc3)o2)c2ccc(F)cc2)cc1 | 76.8 | . | . | . | .
Cc1ccc(S(=O)(=O)c2c(N)n(CCN3CCOCC3)c3nc4ccccc4nc23)cc1C | . | . | . | . | /
Cc1[nH]c(C)c(S(=O)(=O)N(Cc2ccccc2)C(C)C)c1C(=O)N1CCCC1 | / | / | / | . | /
O=C(O)c1cncc(C#CCC2CCCCC2)c1 | . | . | . | . | /
COc1cc([N+](=O)[O-])ccc1-c1ccc(/C=N/NC(=O)c2ccccc2O)o1 | 74 | . | . | . | .
O=C(O)c1cc(-c2ccc(/C=C3/SC(=S)N(Cc4ccccc4)C3=O)o2)ccc1Cl | 140.9 | . | . | / | +
CN(CC(=O)Nc1c(Cl)cccc1Cl)C(=O)c1ccc2nc[nH]c2c1 | / | / | / | . | /
Cc1ccc(C)c(Cn2c(C)nc3c(sc(=S)n3-c3ccccc3)c2=O)c1 | . | . | . | . | /
CC(Oc1ccc(Cl)cc1Cl)C(=O)NNC(=O)C(=O)N1CCCC1 (stereo unspecified) | / | / | / | . | /
COc1ccc2c(CC(=O)N[C@@H](Cc3ccccc3)C(=O)O)cc(=O)oc2c1 | / | / | / | . | /
Cc1ccc(NS(=O)(=O)c2ccc(C(=O)N3CCN(c4ccccn4)CC3)cc2)cc1 | 80.1 | . | . | . | .
CCCCNC(=O)c1cc2c(=O)n3cccc(C)c3nc2n(Cc2ccccc2)c1=N | . | 62.5 | . | 188.4 | /
NS(=O)(=O)c1ccc(N2N=C(c3ccccc3)CC2c2ccccc2)cc1 (stereo unspecified) | . | . | . | . | /
Cc1ccc(NC(=O)CN2C(=O)S/C(=C/c3ccc(O)c([N+](=O)[O-])c3)C2=O)cc1C | 64.1 | . | . | / | +
CCOc1ccc(N2CC(NS(=O)(=O)c3cccnc3)CC2=O)cc1 (stereo unspecified) | / | / | / | . | /
CC(=O)n1cc([C@H]2C=C(C(=O)NCc3ccccc3)O[C@@H](OCc3ccc(CO)cc3)C2)c2ccccc21 | 53 | . | . | . | +
CCOC(=O)CNc1ncnc2nc[nH]c12 | . | . | . | . | /
N#C/C(=C/c1ccc(N2CCCCC2)o1)C(=O)Nc1ccc(Cl)cc1 | . | . | . | . | /
O=c1cc(CCl)nc2sc3ccccc3n12 | 61 | . | . | . | .
O=S(=O)(/C=C/c1ccccc1)N1CCOCC1 | / | / | / | . | /
Nc1c(S(=O)(=O)c2cccs2)c2nc3ccccc3nc2n1CC1CCCO1 (stereo unspecified) | . | . | . | / | /
COc1ccc(CCNc2ccc(C(CC(N)=O)NC(=O)Cc3ccc(Br)cc3)cc2[N+](=O)[O-])cc1 (stereo unspecified) | 57 | . | . | . | .
O=C(COc1cc2oc(=O)c3c(c2cc1Cl)CCC3)NCCN1CCOCC1 | / | / | / | . | /
CCOC(=O)c1ccc(N=C2SC(C(=O)Nc3ccc(C(=O)O)cc3)CC(=O)N2Cc2cccs2)cc1 (stereo unspecified) | . | . | . | . | /
Cc1nn(C)c(C)c1NC(=O)CSc1nc(C2CC2)nc2c1cnn2-c1ccccc1 | . | . | . | . | /
SMILES | Hck-Nef inh | Runt-SMMHC FRET | Runt-CBFb FRET | RanGTP-Imp inh | Hck-Nef confirm
CC1=C(C#N)c2nc(N)c(C#N)c(C)c2/C1=C\c1ccc(-c2ccccc2C(=O)O)o1 | 61.3 | . | . | . | .
COc1cc2oc(-c3ccc(O)cc3)cc(=O)c2c(O)c1OC | 89.1 | . | . | ? | +
Cn1c(=O)c(C(=O)COC(=O)c2cc(C3CC3)nc3ccccc23)c(N)n(Cc2ccccc2)c1=O | . | . | . | / | /
C[C@H](NC(=O)c1[nH]cnc1C(=O)Nc1ccc(CNC(=O)OC(C)(C)C)cc1)C(=O)OC(C)(C)C | 57.2 | . | . | . | .
CCC1CCCCN1C(=O)CSc1nnc(CNC(=O)c2c(F)cccc2Cl)o1 (stereo unspecified) | / | / | / | . | /
CCC(=O)Oc1ccc2c(C)cc(=O)oc2c1C | 53.6 | . | . | . | .
CCN(CC)c1ccc(/C=c2\sc3nc4ccccc4n3c2=O)c(O)c1 | 68 | 92 | . | 135 | /
CCc1ccc(NC(=O)Nc2ccsc2C(=O)OC)cc1 | / | / | / | . | /
COc1cccc(F)c1C(C[N+](=O)[O-])c1c(N)n(C)c(=O)n(C)c1=O (stereo unspecified) | . | . | . | . | /
CCC(=O)Nc1cc(C)c(NC(=O)CCc2ccccc2)cn1 | . | 89 | . | 40 | /
COc1ccc(C=C2C(=O)c3ccccc3C2=O)cc1O | 105 | . | . | . | .
O=C(O)CSc1cc(C(=O)c2ccccc2O)cn2c(=O)c3c(-c4ccccc4)csc3nc12 | 60.8 | . | . | . | +
COc1ccccc1NS(=O)(=O)c1cccc(-n2c(O)c(C=Nc3ccccc3C(=O)O)c3ccccc3c2=O)c1 | 62.4 | . | . | . | .
CC(CC(=O)NNC(=O)c1cccc(Cl)c1)c1ccccc1 (stereo unspecified) | / | / | / | . | /
CC(C)NC[C@@H](O)COc1ccc(CC(N)=O)cc1 | / | / | / | . | /
Cc1cc(=O)oc2cc(OC(=O)c3ccco3)ccc12 | 126.5 | . | . | . | .
CC1=C(C(=O)OCC2CCCO2)C(c2ccc(C)cc2)C2=C(CCCC2=O)N1 (stereo unspecified) | 63 | . | . | . | .
Cc1ccc(S(=O)(=O)N(C)C)cc1NC(=S)NCc1ccco1 | 113.0 | . | / | . | +
Cc1cccc(N2CCN(C(=O)c3c(-c4ccccc4Cl)noc3C)CC2)c1C | / | / | / | . | /
COc1ccc(N2C3=C(C(=O)CC(C)(C)C3)C(c3ccccc3OC)C3=C2CC(C)(C)CC3=O)cc1 | 74 | 81 | . | 149 | .
Cc1cc(C=C2C(=O)c3ccccc3C2=O)c(C)n1-c1cccc(C(=O)O)c1 | 74 | . | . | . | +
Cn1c(O)c(N=NC(=O)c2ccccc2O)c2ccccc21 | . | . | . | . | /
COc1ccc(CN(C(=O)c2snc(C(N)=O)c2N)C(C(=O)NC2CCCC2)c2cc(OC)ccc2OC)cc1 (stereo unspecified) | / | / | / | . | /
Cc1ccccc1CN(C)Cc1cc(=O)oc2c(C)c(C)ccc12 | / | / | / | . | /
O=C(C1=NN[C@@H]2C(=O)N(c3cccc(C(F)(F)F)c3)C(=O)[C@H]12)c1cnccn1 | 52.0 | . | . | . | .
SMILES | Hck-Nef inh | Runt-SMMHC FRET | Runt-CBFb FRET | RanGTP-Imp inh | Hck-Nef confirm
O=C(Nc1cccc(-c2nc3cccnc3s2)c1)C1c2ccccc2Oc2ccccc21 | 102 | . | . | . | +
COc1cccc(NC(=O)COc2coc(CN3CCc4ccccc4C3)cc2=O)c1 | / | / | / | . | /
Cc1cc2nnc(SCC(=O)NCC(c3ccccc3)N(C)C)n2c2ccccc12 (stereo unspecified) | / | / | / | . | /
COc1ccc(/C=N/NC(=O)COc2cccc3cccnc23)cc1OC | 54.2 | . | . | ? | .
CC(=O)N1CCN(c2ncnc3ccccc23)CC1 | / | / | / | . | /
Cc1nn(CC(=O)Nc2ccc3c(c2)oc2ccccc23)c(=O)c2ccccc12 | 50.5 | . | . | . | .
CNc1ccc(Br)cc(C(=O)/C=C/c2cccc(Cl)c2Cl)c1=O | 50.8 | . | . | / | .
CCc1ccc(/C=N/Nc2ncnc3nc[nH]c23)cc1 | 94.9 | . | . | . | +
O=C(Nc1ccc(N2CCN(C(=O)c3ccccc3F)CC2)cc1)c1ncn[nH]1 | . | . | . | . | /
